What was measured:
B16 = assay: Inhibition of murine B16 melanoma cell proliferation measured by the MTT assay; format: functional, cell-based; conditions: Mus musculus
In short: (§1)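 Murine L1210 leukemia and B16 melanoma cells were grown in RPMI 1640 with 10% fetal calf serum, 2 mM L-glutamine, penicillin/streptomycin and 10 mM HEPES (pH 7.4). Cells were exposed to nine serial drug dilutions in triplicate for about four doubling times (L1210 48 h, B16 96 h), then read by microculture tetrazolium (MTT) assay. IC50 is the concentration halving optical density versus untreated controls, averaged over ≥2 independent experiments.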

L1210 = assay: Inhibition of murine L1210 leukemia cell proliferation measured by the MTT assay; format: functional, cell-based; conditions: Mus musculus; in short: as §1
Mus musculus [1] = assay: Long-term survivors among 7 mice infected with B16 melanoma, scored on day 90 at 20 mg/kg dose on day 1; format: functional
Mus musculus [2] = assay: Long-term survivors among 7 mice infected with P388 leukemia, scored on day 60 at 20 mg/kg dose on day 1; format: functional
In short: (§2)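 B6D2F1 mice in groups of 6–7 received 10^6 P388 cells ip on day 0. Dihydrochloride salts dissolved in water were injected iv on day 1 or on days 1, 5 and 9, at three doses and then five. Read-outs were % T/C (median survival treated/control × 100) and long-term survivors on day 60, both at the optimal dose (no toxic death, weight loss <20%).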

Mus musculus [3] = assay: Percent median survival time of mice injected with P388 leukemia, at a subcutaneous compound dose of 10 mg/kg; format: functional
Mus musculus [4] = assay: Percent median survival time of mice injected with P388 leukemia, at a subcutaneous compound dose of 20 mg/kg; format: functional
Mus musculus [5] = assay: Percent median survival time of mice injected with B16 melanoma, at a intraperitoneal compound dose of 40 mg/kg
Mus musculus [6] = assay: Long-term survivors among 6 mice infected with P388 leukemia, scored on day 60 at 80 mg/kg dose; format: functional
In short: (§3)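 B6D2F1 mice in groups of 6–7 were inoculated ip on day 0 with 10^6 P388 cells. Dihydrochloride salts were dissolved in water and given iv on day 1 or on days 1, 5 and 9. Doses ranged from a low nontoxic dose to a toxic one. Long-term survivors were counted at day 60.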

Mus musculus [7] = assay: Percent median survival time of mice intraperitoneally injected with P388 leukemia was determined from tested at 80 mg/kg at day1,5,9 dose to that of control; format: functional; conditions: route intraperitoneal
In short: (§4)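 P388 leukemia in B6D2F1 mice (groups of 6–7), 10^6 cells inoculated ip on day 0. Dihydrochloride salts were dissolved in water and given iv on day 1 or on days 1, 5, 9. Three doses were tested, then five if active. %T/C = median survival treated/control × 100, reported at the optimal dose (no toxic death, weight loss <20%), from one or two representative experiments.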

Mus musculus [8] = assay: Percent median survival time of mice intraperitoneally injected with P388 leukemia was determined from tested at 160 mg/kg at day1 dose to that of control; format: functional; in short: as §4
Mus musculus [9] = assay: Long-term survivors among 6 mice infected with P388 leukemia, scored on day 60 at 160 mg/kg dose; format: functional; in short: as §3
Mus musculus [10] = assay: Percent median survival time of mice injected with B16 melanoma, at a intraperitoneal compound dose of 20 mg/kg
Mus musculus [11] = assay: Long-term survivors among 7 mice infected with B16 melanoma, scored on day 90 at 10 mg/kg dose on day 1; format: functional
Mus musculus [12] = assay: Long-term survivors among 7 mice infected with P388 leukemia, scored on day 60 at 10 mg/kg dose on day 1; format: functional; in short: as §2
Mus musculus [13] = assay: Percent median survival time of mice injected with P388 leukemia, at a subcutaneous compound dose of 10 mg/kg on day 1; format: functional
Mus musculus [14] = assay: Percent median survival time of mice injected with P388 leukemia, at a subcutaneous compound dose of 10 mg/kg on day 1, 5, 9; format: functional
Mus musculus [15] = assay: Percent median survival time of mice injected with B16 melanoma, at a intraperitoneal compound dose of 10 mg/kg
Mus musculus [16] = assay: Long-term survivors among 14 mice infected with P388 leukemia, scored on day 60 at 40 mg/kg dose on day 1; format: functional; in short: as §3
Mus musculus [17] = species: Mus musculus; assay: Long-term survivors among 14 mice infected with B16 melanoma, scored on day 90 at optimal dose on days 1-9
Mus musculus [18] = assay: Percent median survival time of mice injected with P388 leukemia, at a intravenous compound dose of 40 mg/kg
Mus musculus [19] = assay: Long-term survivors among 14 mice infected with P388 leukemia, scored on day 60 at 320 mg/kg dose on day 1; format: functional; in short: as §3
Mus musculus [20] = species: Mus musculus; assay: Long-term survivors among 14 mice infected with B16 melanoma, scored on day 90 at optimal dose on days 1-9; remark: listed apart in the source
Mus musculus [21] = assay: Percent median survival time of mice injected with P388 leukemia, at a intravenous compound dose of 80 mg/kg
Mus musculus [22] = assay: Percent median survival time of mice injected with P388 leukemia, at a intravenous compound dose of 320 mg/kg
Mus musculus [23] = assay: Long-term survivors among 6 mice infected with P388 leukemia, scored on day 60 at 40 mg/kg dose on day 1, 5, 9; format: functional; in short: as §3
Mus musculus [24] = assay: Long-term survivors among 7 mice infected with P388 leukemia, scored on day 90 at 10 mg/kg dose; format: functional
Mus musculus [25] = assay: Long-term survivors among 6 mice infected with P388 leukemia, scored on day 60 at 40 mg/kg dose on day 1; format: functional; in short: as §3
Mus musculus [26] = assay: Percent median survival time of mice intraperitoneally injected with P388 leukemia was determined from tested at 40 mg/kg at day1 dose to that of control; format: functional; conditions: route intraperitoneal; in short: as §4
Mus musculus [27] = assay: Percent median survival time of mice intraperitoneally injected with P388 leukemia was determined from tested at 40 mg/kg at day1,5,9 dose to that of control; format: functional; conditions: route intraperitoneal; in short: as §4
Mus musculus [28] = assay: Percent median survival time of mice injected with B16 melanoma, at a intraperitoneal compound dose of 5 mg/kg
Mus musculus [29] = assay: Long-term survivors among 6 mice infected with P388 leukemia, scored on day 60 at 60 mg/kg dose on day 1; format: functional; in short: as §3
Mus musculus [30] = assay: Long-term survivors among 6 mice infected with B16 melanoma, scored on day 90 at 10 mg/kg dose
Mus musculus [31] = assay: Percent median survival time of mice injected with P388 leukemia, at a intravenous compound dose of 60 mg/kg
Mus musculus [32] = assay: Long-term survivors among 6 mice infected with P388 leukemia, scored on day 60 at 40 mg/kg dose; format: functional; in short: as §3
Mus musculus [33] = assay: Long-term survivors among 6 mice infected with P388 leukemia, scored on day 60 at 20 mg/kg dose; format: functional; in short: as §3
Mus musculus [34] = assay: Percent median survival time of mice intraperitoneally injected with P388 leukemia was determined from tested at 20 mg/kg at day1,5,9 dose to that of control; format: functional; conditions: route intravenous; in short: as §4

For `Cc1c2ccnc(C(=O)NCCN(C)C)c2cc2c3cc(OC(=O)NCCCC(=O)OCc4ccccc4)ccc3n(C)c12`, the IC50 (B16) was 29.4 nM, the IC50 (L1210) was 304 nM and the LTS (Mus musculus [1]) was 0. For the same compound, the LTS (Mus musculus [2]) was 0, the T/C (Mus musculus [3]) was 93% and the T/C (Mus musculus [4]) was 103%. The T/C (Mus musculus [5]) was 96%.
`Cc1c2ccnc(C(=O)NCCN(C)C)c2cc2c3cc(OC(=O)N4CCOCC4)ccc3n(C)c12` was tested, and the IC50 (B16) was 1770 nM, the IC50 (L1210) was 646 nM and the LTS (Mus musculus [6]) was 0. It also gave a T/C (Mus musculus [7]) of 196%, a T/C (Mus musculus [8]) of 149% and an LTS (Mus musculus [9]) of 0. For the same compound, the T/C (Mus musculus [10]) was 139%.
`CCCCCCCCC(=O)Oc1ccc2c(c1)c1cc3c(C(=O)NCCN(C)C)nccc3c(C)c1n2C` showed an IC50 (B16) of 20.8 nM, an IC50 (L1210) of 31.1 nM and an LTS (Mus musculus [11]) of 0. The LTS (Mus musculus [12]) was 0, the T/C (Mus musculus [13]) was 131% and the T/C (Mus musculus [14]) was 147%. It also gave a T/C (Mus musculus [15]) of 160%.
With `CCCCCCCCCCCCCC(=O)Oc1ccc2c(c1)c1cc3c(C(=O)NCCN(C)C)nccc3c(C)c1n2C` the IC50 (B16) was 195 nM, the IC50 (L1210) was 215 nM and the LTS (Mus musculus [16]) was 0. It also gave a T/C (Mus musculus [3]) of 153%, an LTS (Mus musculus [17]) of 1 and a T/C (Mus musculus [18]) of 176%. The T/C (Mus musculus [15]) was 166%.
Work on `CCCCCCCCCCCCNC(=O)Oc1ccc2c(c1)c1cc3c(C(=O)NCCN(C)C)nccc3c(C)c1n2C` yielded an IC50 (B16) of 2300 nM, an IC50 (L1210) of 809 nM and an LTS (Mus musculus [11]) of 0. The LTS (Mus musculus [12]) was 0, the T/C (Mus musculus [13]) was 104% and the T/C (Mus musculus [14]) was 107%. The T/C (Mus musculus [5]) was 133%.
Compound `Cc1c2ccnc(C(=O)NCCN(C)C)c2cc2c3cc(OC(=O)CCCCCC(=O)O)ccc3n(C)c12` has an IC50 (B16) of 3.2 nM, an IC50 (L1210) of 3.7 nM and an LTS (Mus musculus [19]) of 5. For the same compound, the LTS (Mus musculus [20]) was 1, the T/C (Mus musculus [21]) was greater than 600% and the T/C (Mus musculus [22]) was greater than 600%. It also gave a T/C (Mus musculus [15]) of 246%.
`Cc1c2ccnc(C(=O)NCCN(C)C)c2cc2c3cc(OC(=O)N4CCC(N5CCCCC5)CC4)ccc3n(C)c12` gave an IC50 (B16) of 2690 nM, an IC50 (L1210) of 696 nM and an LTS (Mus musculus [23]) of 0. The LTS (Mus musculus [24]) was 0, the LTS (Mus musculus [25]) was 0 and the T/C (Mus musculus [26]) was 133%. It also gave a T/C (Mus musculus [27]) of 169% and a T/C (Mus musculus [15]) of 161%.
With `Cc1c2ccnc(C(=O)NCCN(C)C)c2cc2c3cc(OC(=O)Cc4ccccc4)ccc3n(C)c12` the IC50 (B16) was 22.3 nM, the IC50 (L1210) was 26.7 nM and the LTS (Mus musculus [11]) was 0. For the same compound, the LTS (Mus musculus [12]) was 0, the T/C (Mus musculus [13]) was 125% and the T/C (Mus musculus [14]) was 157%. It also gave a T/C (Mus musculus [28]) of 147%.
`CC(=O)Oc1ccc2c(c1)c1cc3c(C(=O)NCCN(C)C)nccc3c(C)c1n2C` showed an IC50 (B16) of 6.1 nM, an IC50 (L1210) of 5.1 nM and an LTS (Mus musculus [23]) of 0. For the same compound, the LTS (Mus musculus [29]) was 1, the LTS (Mus musculus [30]) was 0 and the T/C (Mus musculus [18]) was 275%. It also gave a T/C (Mus musculus [31]) of 214% and a T/C (Mus musculus [15]) of 182%.
`COc1ccc2c(c1)c1cc3c(C(=O)NCCN(C)C)nccc3c(C)c1n2C` showed an IC50 (B16) of 334 nM, an IC50 (L1210) of 551 nM and an LTS (Mus musculus [24]) of 0. For the same compound, the LTS (Mus musculus [32]) was 0, the LTS (Mus musculus [33]) was 0 and the T/C (Mus musculus [34]) was 96%. For the same compound, the T/C (Mus musculus [26]) was 94% and the T/C (Mus musculus [15]) was 126%.

From ChEMBL document CHEMBL1132144, “Synthesis of 9-O-substituted derivatives of 9-hydroxy-5, 6-dimethyl-6H-pyrido[4,3-b]carbazole-1-carboxylic acid (2-(dimethylamino)ethyl)amide and their 10- and 11-methyl analogues with improved antitumor activity” (J Med Chem, 1999)
